# Laboratory results: ChEMBL document CHEMBL1155830, “Asymmetric synthesis of 2,3-dihydro-2-arylquinazolin-4-ones: methodology and application to a potent fluorescent tubulin inhibitor with anticancer activity” (J Med Chem, 2008)
# pIC50: −log10 of the molar value.
# Tests used:
# [1] = Displacement of [3H]colchicine from tubulin at 5 uM
# [2] = tested on: HCT-116; assay: Antiproliferative activity against human HCT116 cells after 72 hrs; type: functional; settings: HCT-116, 72 h
# In short: (§1)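 HCT-116 cells were kept in McCoy's 5a with 1.5 mM L-glutamine and 5% FBS, and MDA-MB-435 cells in D-MEM with 1.5 mM L-glutamine and 5% FBS, both at 37 °C in humidified 5% CO2. Cells were seeded at 3200 per well, allowed to attach, and given vehicle or drug at 10 nM–3 µM (n = 8) for 72 h. Live cells were read by CellTiter 96 AQueous at 490 nm, and the 50% inhibitory value was taken from the dose–response curve.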
# [3] = tested on: MDA-MB-435; assay: Antiproliferative activity against human MDA-MB-435 cells after 72 hrs; type: functional; settings: MDA-MB-435, 72 h; in short: as §1
# [4] = Inhibition of tubulin polymerization
# [5] = Displacement of [3H]colchicine from tubulin at 50 uM
SMILES,inhibition [1],GI50 [2],GI50 [3],pIC50 [4],inhibition [5]
Cc1ccccc1-c1ccc([C@@H]2NC(=O)c3cc([N+](=O)[O-])ccc3N2)cc1,28%,100 nM,0.1 nM,5.96,66%
Cc1ccccc1-c1ccc(C2NC(=O)c3cc([N+](=O)[O-])ccc3N2)cc1 (racemic),17%,300 nM,100 nM,5.77,51%
CC(=O)O[C@H]1C(=O)[C@@]2(C)[C@H]([C@H](OC(=O)c3ccccc3)[C@]3(O)C[C@H](OC(=O)[C@H](O)[C@@H](NC(=O)c4ccccc4)c4ccccc4)C(C)=C1C3(C)C)[C@]1(OC(C)=O)CO[C@@H]1C[C@@H]2O [PACLITAXEL],–,–,4 nM,–,–

# More lines, now with the values ahead:
inhibition [1],GI50 [2],GI50 [3],pIC50 [4],inhibition [5],SMILES
99%,–,–,–,–,COc1ccc(/C=C\c2cc(OC)c(OC)c(OC)c2)cc1O
2.1%,930 nM,1100 nM,4.80,5.5%,Cc1ccccc1-c1ccc([C@H]2NC(=O)c3cc([N+](=O)[O-])ccc3N2)cc1
